Data set [1] can be described thus: Small angle X-ray scattering. In kind it is physicochemical. Particulars: 2 mM; -1 indicative of cylinders, -2 possibly bundling. Put shortly:
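Synchrotron SAXS used 15 keV X-rays from a double-crystal monochromator and an offset CCD to cover a wide angle range. Samples at 2 mM were held in 1.5 mm quartz capillaries; incident flux was about 10^12 photons/s. Intensity was plotted on a relative scale against q = (4π/λ) sin(θ/2).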

A short description of data set [2]: Complete blood count and metabolic profiling 24 h after PA administration. In kind it is in vivo, mice. The conditions noted are these: 24 h after administration. Put shortly: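 Blood was drawn from mice 24 h after PA or PBS administration and sent to an external laboratory for complete blood count and metabolic profiling. Groups were compared by two-way ANOVA with Bonferroni post-tests.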

Data set [3] is classed as in vivo, athymic nude mice bearing MDA-MB-231 tumors. The conditions noted are these: IP, Alexa 700-labelled KLAK PA. An outline of the steps: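 Female athymic nude mice carried orthotopic MDA-MB-231 mammary tumours. Dialysed Alexa 700-conjugated PA (20 mg/kg, 1.8 mM; 2.5 μg dye) was given ip, ± 27 mg/kg coassembled PEG PA. Plasma was collected by tail bleed or terminal cardiac puncture, spun 10 000 rpm for 10 min, and read on a plate reader. Paraformaldehyde-fixed tissues were imaged as average radiant efficiency; n = 6 per time point.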

A short description of data set [4]: 1H diffusion ordered spectroscopy. Type of data set: physicochemical. The conditions noted are these: DOSY, D2O, ambient temperature; 5 mM KLAK PA alone or 2.5 mM KLAK PA and 2.5 mM PEG PA. Put shortly: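 Coassembled by dissolving each PA separately in HFIP, mixing at least 15 min, lyophilizing, redissolving in water and lyophilizing again. 1H DOSY at 600 MHz and ambient temperature in 99.9% D2O, at constant total PA of 5 mM (single PA) or 2.5 mM + 2.5 mM (mixed). 32 points were acquired with a 7 μs 90-degree pulse.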

A short description of data set [5]: Cryogenic and conventional TEM of nanostructures. In kind it is physicochemical. Particulars: cryo-TEM. Put shortly:
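For conventional TEM, samples were drop-cast on carbon-coated copper grids and stained with 2% aqueous uranyl acetate. For cryo-TEM, grids were blotted at 95% humidity and plunged into liquid ethane. Both were imaged at 100 keV.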

palmitoyl-A4G3(KLAKLAK)2 [KLAK PA]: in data set [1], the “SAXS slope in the low-q range” value was “approximately -2”. Besides, the alkaline phosphatase levels entry in data set [2] (compared with PBS treated controls) is given as “significantly lower”. The blood glucose levels entry in data set [2] (mice) is listed as “significantly higher”. Also, the observed plasma half-lives entry in data set [3] (plasma fluorescence, mice) is “on the order of several hours”. In addition, in data set [3] (tumor bearing mice, IVIS), the “tissue localization of fluorescence” value is “predominantly localized to liver and kidney”. Moreover, the “diffusion coefficient of KLAK PA (peak at 2.83 ppm)” value in data set [4] is 0.69×10^−10 m^2/s. Also, in data set [5], the fiber diameter result is recorded as “roughly 10 nm” and the fiber length result was “several hundred”.

Values taken from article PMC3458188 (ACS nano, 2012).
